Measurements as given in ChEMBL document CHEMBL1156811, “2,4,6-trisubstituted triazines as protein a mimetics for the treatment of autoimmune diseases” (J Med Chem, 2010).
Active and inactive are the calls of the source. The rule behind the calls is not given here.

What was measured:
[1] = Inhibition of protein A binding to horseradish peroxidase-conjugated human IgG in PBS solution by Protein A human IgG competitive ELISA
In short: (§1)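 Plate wells coated overnight at 4 °C with protein A (0.8 ug/well), washed with PBS, and blocked with 2% BSA for 1 h at 37 °C. Compound diluted in PBS or PBS–20% DMSO was added with HRP-conjugated human IgG and incubated 1 h at 37 °C. After washing, bound HRP-IgG was developed with ABTS for 20 min in the dark at room temperature and read at 405 nm. IC50 is the concentration inhibiting 50% binding.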

[2] = Inhibition of protein A binding to horseradish peroxidase-conjugated human IgG in 20% DMSO/PBS solution by Protein A human IgG competitive ELISA; in short: as §1
[3] = biological target: Low affinity immunoglobulin gamma Fc region receptor III-B (Homo sapiens, UniProt O75015); experiment: Inhibition of heat aggregated human IgG binding to human Fc-gamma-R3b
[4] = Inhibition of protein A binding to heat aggregated human IgG
[5] = biological target: T1, Low affinity immunoglobulin gamma Fc region receptor II-a (Homo sapiens, UniProt P12318); experiment: Inhibition of heat aggregated human IgG binding to human Fc-gamma-R2a
T1 sequence (P12318 whole entry): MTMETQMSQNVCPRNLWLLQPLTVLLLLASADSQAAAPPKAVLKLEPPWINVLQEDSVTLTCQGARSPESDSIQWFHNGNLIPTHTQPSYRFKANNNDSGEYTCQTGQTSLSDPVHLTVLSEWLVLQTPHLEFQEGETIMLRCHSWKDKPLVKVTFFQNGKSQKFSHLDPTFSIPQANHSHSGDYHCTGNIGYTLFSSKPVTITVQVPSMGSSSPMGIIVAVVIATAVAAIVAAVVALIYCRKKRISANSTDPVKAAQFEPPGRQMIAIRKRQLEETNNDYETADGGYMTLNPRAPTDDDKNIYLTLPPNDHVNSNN

[6] = system: Mus musculus; experiment: Reduction of antibody immune complexes in NZB/NZW-F1 mouse systemic lupus erythematosus model at 50 mg/kg, iv administered once weekly starting from week 12 relative to untreated control; type: functional, organism-based; set-up: dose 50 mg/kg
[7] = system: Mus musculus; experiment: Reduction of immune complex deposits in homozygous fas mutant MRL/lpr mouse systemic lupus erythematosus model at 50 mg/kg, iv administered once weekly for 5 consecutive weeks between 18 and 22 weeks by electron microscopy; type: functional, organism-based; set-up: dose 50 mg/kg
In short: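 MRL/lpr mice (homozygous fas mutation) received 50 mg/kg or vehicle intravenously once a week for 5 consecutive weeks, between weeks 18 and 22. Mice were then sacrificed, and immune complex deposition in kidney tissue was recorded by electron microscopy.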

[8] = system: Mus musculus; experiment: Reduction of anti-dsDNA antibody levels in NZB/NZW-F1 mouse systemic lupus erythematosus model at 50 mg/kg, iv administered once weekly starting from week 12 relative to untreated control; type: functional
In short: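 NZB/NZW F1 hybrid mice were given 50 mg/kg intravenously once weekly from week 12, against vehicle-treated controls. Serum anti-dsDNA autoantibodies were measured by a literature method, and total IgG was also monitored.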

Chain of Low affinity immunoglobulin gamma Fc region receptor III-B (O75015 whole entry): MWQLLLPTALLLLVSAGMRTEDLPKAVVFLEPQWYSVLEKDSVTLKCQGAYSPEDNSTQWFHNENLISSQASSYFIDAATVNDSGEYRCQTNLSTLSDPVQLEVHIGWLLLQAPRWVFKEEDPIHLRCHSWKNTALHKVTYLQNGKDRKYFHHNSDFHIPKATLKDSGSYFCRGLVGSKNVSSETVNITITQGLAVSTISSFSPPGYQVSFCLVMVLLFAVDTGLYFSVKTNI

SMILES	IC50 ([1]; read-out: IC50) [nM]	other results
Nc1cccc(CNc2nc(Nc3ccc(CCNc4nc(NCCO)nc(Nc5cccc(N)c5)n4)cc3)nc(Nc3cccc(N)c3)n2)c1	141	–
Nc1cccc(Nc2nc(NCCO)nc(NCCc3ccc(Nc4nc(Nc5cccc(N)c5)nc(Nc5cccc(N)c5)n4)cc3)n2)c1	56	–
Nc1cccc(Nc2nc(NCCO)nc(NCCCNc3nc(NCCO)nc(Nc4cccc(N)c4)n3)n2)c1	56	–
Nc1cccc(Nc2nc(NCCO)nc(NCCc3ccc(Nc4nc(NCCO)nc(Nc5cccc(F)c5)n4)cc3)n2)c1	382	IC50 ([2]; read-out: IC50): 209 nM
Nc1cccc(Nc2nc(NCCO)nc(NCCOCCNc3nc(NCCO)nc(Nc4cccc(N)c4)n3)n2)c1	70	IC50 ([2]; read-out: IC50): 5190 nM
Nc1cccc(Nc2nc(NCCO)nc(NCC(O)CNc3nc(NCCO)nc(Nc4cccc(N)c4)n3)n2)c1	56	–
Nc1cccc(Nc2nc(NCCO)nc(NCCc3ccc(Nc4nc(NCCc5ccc(O)cc5)nc(Nc5cccc(N)c5)n4)cc3)n2)c1	–	IC50 [1]: Not Active
Nc1cccc(Nc2nc(NCCO)nc(NCCc3ccc(Nc4nc(Nc5cccc(N)c5)nc(NC5CCNC5)n4)cc3)n2)c1 (stereo unspecified)	233	–
CC(C)(CNc1nc(NCCO)nc(Nc2cccc(N)c2)n1)CNc1nc(NCCO)nc(Nc2cccc(N)c2)n1	41	–
Nc1cccc(Nc2nc(NCCO)nc(NCCNc3nc(NCCO)nc(Nc4cccc(N)c4)n3)n2)c1	58	–
Nc1cccc(Nc2nc(NCCO)nc(NCCc3ccc(Nc4nc(NCCO)nc(Nc5ccc(Cl)cc5)n4)cc3)n2)c1	841	IC50 ([2]; read-out: IC50): 893 nM
CN(C)c1ccc(CCNc2nc(Nc3ccc(CCNc4nc(NCCO)nc(Nc5cccc(N)c5)n4)cc3)nc(Nc3cccc(N)c3)n2)cc1	695	–
CN(C)CCNc1nc(Nc2ccc(CCNc3nc(NCCO)nc(Nc4cccc(N)c4)n3)cc2)nc(Nc2cccc(N)c2)n1	89	–
CN(C)c1nc(Nc2ccc(CCNc3nc(NCCO)nc(Nc4cccc(N)c4)n3)cc2)nc(Nc2cccc(N)c2)n1	89	–
Nc1cccc(Nc2nc(NCCO)nc(NCCc3ccc(Nc4nc(NCCO)nc(Nc5ccc(F)cc5)n4)cc3)n2)c1	361	IC50 ([2]; read-out: IC50): 204 nM
Nc1cccc(Nc2nc(NCCO)nc(NCCc3ccc(Nc4nc(NCCc5ccccc5)nc(Nc5cccc(N)c5)n4)cc3)n2)c1	449	–
OCCNc1nc(NCCc2ccc(Nc3nc(NCCO)nc(Nc4ccccc4F)n3)cc2)nc(Nc2ccccc2F)n1	–	IC50 [2]: Not Active; IC50 [1]: Not Active
Nc1cccc(Nc2nc(NCCO)nc(NCCCCNc3nc(NCCO)nc(Nc4cccc(N)c4)n3)n2)c1	187	–

SMILES	IC50 ([1]; read-out: IC50) [nM]	other results
Nc1cccc(Nc2nc(NCCO)nc(Nc3cccc(Nc4nc(NCCO)nc(Nc5cccc(N)c5)n4)c3)n2)c1	293	–
Nc1cccc(Nc2nc(NCCO)nc(NCCc3ccc(Nc4nc(NCC(O)c5cccc(N)c5)nc(Nc5cccc(N)c5)n4)cc3)n2)c1 (stereo unspecified)	130	–
Nc1ccc(CCNc2nc(Nc3ccc(CCNc4nc(NCCO)nc(Nc5cccc(N)c5)n4)cc3)nc(Nc3cccc(N)c3)n2)cc1	54	IC50 [3]: 57000 nM; IC50 [4]: 83 nM; IC50 [5]: 12000 nM; Activity [6]: Active; Activity [7]: Active; fold change (FC) [8]: 2
Nc1cccc(Nc2nc(NCCO)nc(Nc3ccc4c(c3)CCN4c3nc(NCCO)nc(Nc4cccc(N)c4)n3)n2)c1	80	–
Nc1cccc(Nc2nc(NCCO)nc(NCCc3cccc(Nc4nc(NCCO)nc(Nc5cccc(N)c5)n4)c3)n2)c1	–	IC50 [1]: Not Active
N=C(N)CCNc1nc(NCCO)nc(NCCc2ccc(Nc3nc(NCCO)nc(Nc4cccc(F)c4)n3)cc2)n1	–	IC50 [2]: Not Active; IC50 [1]: Not Active
Nc1cccc(Nc2nc(NCCO)nc(Nc3ccc(Nc4nc(NCCO)nc(Nc5cccc(N)c5)n4)cc3)n2)c1	157	–
CS(=O)(=O)c1cccc(Nc2nc(NCCO)nc(Nc3ccc(CCNc4nc(NCCO)nc(Nc5cccc(N)c5)n4)cc3)n2)c1	243	IC50 ([2]; read-out: IC50): 192 nM
Nc1cccc(CCNc2nc(Nc3ccc(CCNc4nc(NCCO)nc(Nc5cccc(N)c5)n4)cc3)nc(Nc3cccc(N)c3)n2)c1	119	–
NCCNc1nc(NCCO)nc(Nc2ccc(CCNc3nc(NCCO)nc(Nc4cccc(N)c4)n3)cc2)n1	410	IC50 ([2]; read-out: IC50): 749 nM
Nc1cccc(Nc2nc(NCCO)nc(NCCc3ccc(Nc4nc(NCCc5cccc(O)c5)nc(Nc5cccc(N)c5)n4)cc3)n2)c1	118	–
Nc1cccc(Nc2nc(NCCO)nc(NCCc3ccc(Nc4nc(NCCc5ccc(F)cc5)nc(Nc5cccc(N)c5)n4)cc3)n2)c1	531	–
Nc1cccc(Nc2nc(NCCO)nc(NCCc3ccc(Nc4nc(NCCO)nc(Nc5cccc(N)c5)n4)cc3)n2)c1	84	IC50 ([2]; read-out: IC50): 144 nM
CN1CCN(c2nc(Nc3ccc(CCNc4nc(NCCO)nc(Nc5cccc(N)c5)n4)cc3)nc(Nc3cccc(N)c3)n2)CC1	59	–
Nc1cccc(Nc2nc(NCCO)nc(NCCc3ccc(Nc4nc(NCCO)nc(NCCO)n4)cc3)n2)c1	94	IC50 ([2]; read-out: IC50): 81 nM
Nc1cccc(Nc2nc(NCCO)nc(NCCc3ccc(Nc4nc(NCCc5ccccc5N)nc(Nc5cccc(N)c5)n4)cc3)n2)c1	185	–
CC(Nc1nc(NCCO)nc(Nc2cccc(N)c2)n1)c1ccc(Nc2nc(NCCO)nc(Nc3cccc(N)c3)n2)cc1 (stereo unspecified)	–	IC50 [1]: Not Active
